Test results from ChEMBL document CHEMBL1800069, “Structure-based design of a new series of D-glutamic acid based inhibitors of bacterial UDP-N-acetylmuramoyl-L-alanine:D-glutamate ligase (MurD)” (J Med Chem, 2011).
Values after ≈ are worked out from the molar mass of the structure shown. Active and inactive are the calls of the source. The rule behind the calls is not given here.

What was measured:
[1] = Inhibition of Escherichia coli MurD ligase catalyzed addition of D-Glu to UDP-MurNAc-L-Ala after 15 mins by colorimetric analysis
Summary of the method: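 Malachite green colorimetric detection of orthophosphate released by E. coli MurD ligase, with 0.01% Triton X-100 present to avoid aggregate-based nonspecific inhibition. IC50 is taken as the inhibitor concentration that leaves 50% residual enzyme activity.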

[2] = tested on: Escherichia coli; assay: Inhibition of Escherichia coli MurD ligase catalyzed addition of D-Glu to UDP-MurNAc-L-Ala assessed as residual activity at 500 uM after 15 mins by colorimetric analysis
Summary of the method: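 E. coli MurD activity read by malachite green detection of released orthophosphate, with 0.01% Triton X-100 present. Residual activity (%) measured with 500 μM test compound. Values are the mean of two independent experiments, with standard deviations within ±10% of the mean.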

[3] = tested on: Staphylococcus aureus; assay: Antibacterial activity against Staphylococcus aureus ATCC 29213 after 18 to 24 hrs by CLSI method; format: functional
[4] = tested on: Enterococcus faecalis; assay: Antibacterial activity against Enterococcus faecalis ATCC 29212 after 18 to 24 hrs by CLSI method; format: functional
[5] = tested on: Escherichia coli; assay: Antibacterial activity against Escherichia coli ATCC 25922 after 18 to 24 hrs by CLSI method; format: functional, organism-based
[6] = tested on: Pseudomonas aeruginosa; assay: Antibacterial activity against Pseudomonas aeruginosa ATCC 27853 after 18 to 24 hrs by CLSI method; format: functional, organism-based

Row | IC50 [1] [µM] | Activity [2] [%] | Compound | other results
1 | – | 71 | O=C(O)CC[C@@H](NC(=O)c1cc(CNc2ccc(/C=C3\SC(=O)NC3=O)cc2)ccc1F)C(=O)O | –
2 | – | 87 | O=C(O)CC[C@@H](NC(=O)c1cccc(CNc2ccc(OCC(=O)O)cc2)c1)C(=O)O | –
3 | – | 89 | O=C(O)CC[C@@H](NC(=O)c1cccc(CNc2cccc(OCC(=O)O)c2)c1)C(=O)O | –
4 | 105 | – | O=C(O)CCC(=O)N(Cc1cccc(C(=O)N[C@H](CCC(=O)O)C(=O)O)c1)c1ccc(/C=C2\SC(=O)NC2=O)cc1 | –
5 | 253 | – | O=C(O)CC[C@@H](NC(=O)c1cc(CNc2ccc(/C=C3\SC(=S)NC3=O)cc2)ccc1F)C(=O)O | –
6 | 5 | – | O=C(O)CC[C@@H](NC(=O)c1cccc(CN(C(=O)C(=O)O)c2ccc(/C=C3\SC(=S)NC3=O)cc2)c1)C(=O)O | –
7 | 7 | – | O=C(O)CCC(=O)N(Cc1cccc(C(=O)N[C@H](CCC(=O)O)C(=O)O)c1)c1ccc(/C=C2\SC(=S)NC2=O)cc1 | MIC [3]: 128 µg/mL (≈ 213 µM); MIC [4]: 128 µg/mL (≈ 213 µM); Activity [5]: inactive; Activity [6]: inactive
8 | – | 94 | O=C(O)CC[C@@H](NC(=O)c1ccc2ccn(Cc3ccc(OCC(=O)O)cc3)c2c1)C(=O)O | –

The next lines start with the molecule.

Row | Compound | IC50 [1] [µM] | Activity [2] [%] | other results
9 | O=C(O)CC[C@@H](NC(=O)c1cccc(CN(C(=O)C(=O)O)c2ccc(/C=C3\SC(=O)NC3=O)cc2)c1)C(=O)O | 40 | – | –
10 | O=C(O)CC[C@@H](NC(=O)c1ccc(NCc2ccc(/C=C3\SC(=O)NC3=O)cc2)cc1)C(=O)O | – | 88 | –
11 | N=C1NC(=O)/C(=C/c2ccc(NCc3cccc(C(=O)N[C@H](CCC(=O)O)C(=O)O)c3)cc2)S1 | – | 85 | –
12 | O=C(O)CC[C@@H](NC(=O)c1cc(CNc2ccc(/C=C3\SC(=S)NC3=O)cc2)ccc1O)C(=O)O | 124 | – | –
13 | COC(=O)CCC(=O)N(Cc1cccc(C(=O)N[C@H](CCC(=O)OC)C(=O)OC)c1)c1ccc(/C=C2\SC(=S)NC2=O)cc1 | – | – | Activity [3]: inactive; Activity [4]: inactive; Activity [5]: inactive; Activity [6]: inactive
14 | O=C(O)CC[C@@H](NC(=O)c1cccc(CNc2ccc(/C=C3\NC(=O)NC3=O)cc2)c1)C(=O)O | – | 99 | –
15 | O=C(O)/C=C/c1ccc(NCc2cccc(C(=O)N[C@H](CCC(=O)O)C(=O)O)c2)cc1 | – | 96 | –
16 | O=C(O)CC[C@@H](NC(=O)c1cccc(CN(C(=O)CC(=O)O)c2ccc(/C=C3\SC(=O)NC3=O)cc2)c1)C(=O)O | 15 | – | –
17 | O=C(O)CC[C@@H](NC(=O)c1cccc(CN(C(=O)CC(=O)O)c2ccc(/C=C3\SC(=S)NC3=O)cc2)c1)C(=O)O | 3 | – | MIC [4]: 128 µg/mL (≈ 219 µM); Activity [5]: inactive; Activity [6]: inactive
18 | COC(=O)CC[C@@H](NC(=O)c1cccc(CN(C(=O)CC(=O)OC)c2ccc(/C=C3\SC(=S)NC3=O)cc2)c1)C(=O)OC | – | – | Activity [3]: inactive; Activity [4]: inactive; Activity [5]: inactive; Activity [6]: inactive
